Experimental data reported in ChEMBL document CHEMBL4270657, “Efficient synthesis of new phenanthridine Wnt/β-catenin signaling pathway agonists” (Eur J Med Chem, 2018).
Active and inactive are the calls of the source. No cut-off for these calls is given here.

Experiments:
[1] = tested on: HEK293; assay: Activation of Wnt/beta-catenin signaling pathway (unknown origin) expressed in HEK293 cells harboring pEGFP-C1/TOP Flash/LacZ in Wnt3a conditioned medium after 6 hrs by luciferase reporter gene assay; assay type: cell-based; settings: Homo sapiens
Method in brief: (§1)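 HEK293T cells in DMEM with 10% heat-inactivated FBS, 37°C, 5% CO2. Cells in 24-well plates were transfected with 250 ng plasmid per well (20 ng TOPFlash, 25 ng EGFP-C1, LacZ filler). 18 h later they were treated in Wnt3a CM or control CM for 6 h. Lysate GFP fluorescence was read first, then luciferase luminescence.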

[2] = tested on: HEK293; assay: Activation of Wnt/beta-catenin signaling pathway (unknown origin) expressed in HEK293 cells harboring pEGFP-C1/TOP Flash/LacZ at 5 to 20 uM in Wnt3a conditioned medium after 6 hrs by luciferase reporter gene assay; assay type: cell-based; settings: Homo sapiens; method in brief: as §1
[3] = molecular target: Axin-1 (Mus musculus) (UniProt O35625); assay: Inhibition of HLY179 binding to mouse His6-tagged AXIN DAX domain expressed in Escherichia coli at 80 uM after 1 to 2 hrs by Western blot analysis
Chain of Axin-1 (Mus musculus) (O35625 whole entry, the tested form may be a part): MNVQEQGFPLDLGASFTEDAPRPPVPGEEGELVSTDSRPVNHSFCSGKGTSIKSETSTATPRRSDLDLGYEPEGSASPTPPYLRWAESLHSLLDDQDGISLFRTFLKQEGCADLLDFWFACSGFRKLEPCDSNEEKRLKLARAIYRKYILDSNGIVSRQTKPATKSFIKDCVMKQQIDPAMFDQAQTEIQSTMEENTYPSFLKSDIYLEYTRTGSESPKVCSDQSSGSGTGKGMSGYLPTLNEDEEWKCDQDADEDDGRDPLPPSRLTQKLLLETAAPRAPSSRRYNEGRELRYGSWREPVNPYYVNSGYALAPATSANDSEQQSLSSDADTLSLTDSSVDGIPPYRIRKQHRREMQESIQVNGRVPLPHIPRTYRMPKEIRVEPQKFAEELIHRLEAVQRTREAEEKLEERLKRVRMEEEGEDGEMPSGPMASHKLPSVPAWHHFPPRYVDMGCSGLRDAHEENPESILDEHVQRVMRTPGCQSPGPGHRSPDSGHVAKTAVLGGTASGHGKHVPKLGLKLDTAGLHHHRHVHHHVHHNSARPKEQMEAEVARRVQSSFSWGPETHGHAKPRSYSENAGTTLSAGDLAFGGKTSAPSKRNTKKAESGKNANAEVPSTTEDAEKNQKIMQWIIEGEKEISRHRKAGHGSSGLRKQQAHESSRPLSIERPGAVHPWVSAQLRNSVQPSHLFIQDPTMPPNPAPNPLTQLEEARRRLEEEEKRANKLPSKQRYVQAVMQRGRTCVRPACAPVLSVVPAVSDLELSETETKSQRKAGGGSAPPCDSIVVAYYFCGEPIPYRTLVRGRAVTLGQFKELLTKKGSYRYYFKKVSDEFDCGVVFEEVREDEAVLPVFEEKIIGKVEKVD

[4] = tested on: HEK293; assay: Activation of Wnt/beta-catenin signaling pathway (unknown origin) expressed in HEK293 cells harboring pEGFP-C1/TOP Flash/LacZ in Wnt3a conditioned medium assessed as increase in DKK1 gene expression at 0.5 to 5 uM after 6 hrs by luciferase reporter gene assay; assay type: cell-based; settings: Homo sapiens
Method in brief: (§2)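 HEK293T cells were treated with compound plus control or Wnt3a CM for 6 h. Total RNA was extracted with TRIzol and reverse-transcribed with oligo(dT) priming. Transcripts were quantified by PCR with target primers (DKK1 given) and GAPDH primers as reference.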

[5] = tested on: HEK293; assay: Activation of Wnt/beta-catenin signaling pathway (unknown origin) expressed in HEK293 cells harboring pEGFP-C1/TOP Flash/LacZ in Wnt3a conditioned medium assessed as increase in AXIN2 gene expression at 0.5 to 5 uM after 6 hrs by luciferase reporter gene assay; assay type: cell-based; settings: Homo sapiens; method in brief: as §2

Compound	CD [1] [µM]	Activity [2]	inhibition [3]	Activity [4]	Activity [5]
CCN1Cc2cc(OCc3cccnc3)ccc2-c2cccc(C)c21	1.5				
Cc1cc(COc2ccccc2)n(C)n1		Active			
CCN1Cc2cc(OCc3cc(C)nn3C)c(OCc3cc(C)nn3C)cc2-c2cccc(C)c21	0.15		Active	Active	Active
Cc1cc(COc2ccccc2)nn1C		Active			
COc1ccc2c(c1)CN(C)c1c(C)cccc1-2			Active		
CCN1Cc2cc(OCc3cc(C)nn3C)ccc2-c2cccc(C)c21	0.5		Active		
CCN1Cc2cc(OCc3cccnc3)c(OCc3cccnc3)cc2-c2cccc(C)c21	5		Active		
CCN1Cc2cc(OCc3cc(C)n(C)n3)ccc2-c2cccc(C)c21	3		Active	Active	Active
CCN1Cc2cc(OC)c(OC)cc2-c2cccc(C)c21	5	Active			
CCN1Cc2cc(OC)ccc2-c2cccc(C)c21		Active	Active		
c1ccc(OCc2cccnc2)cc1		Active			
